The source made the active and inactive calls. No rule for the calls is given here.
Test system: HMLE_shTWIST viability, CellTiter-Glo luminescence, 72 h
Experiment: HMLE_shTWIST cancer stem cell-like viability inhibition, dose response, CellTiter-Glo luminescence, dry powder (AID 588703)
Conditions: not given
Outline: (§1)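 Material – HMLE_shTWIST EMT-induced stable cell line · Input – 1000 cells per well · Times – 72 h compound exposure, dosing 24 h post-seeding · Medium – serum-free screening medium · Benchmarks – DMSO-only wells · Signal – CellTiter-Glo luminescence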

| SMILES | AC50 [nM] |
| --- | --- |
| O=C(COc1cc(Cl)ccc1Cl)N/N=C/c1ccc[nH]1 | 920 |
| O=C(N/N=C/c1ccc[nH]1)c1cc2ccccc2o1 | 180 |
| O=C(COc1ccc(Cl)cc1Cl)N/N=C/c1ccc[nH]1 | 2210 |
| O=C(COc1c(Cl)cc(Cl)cc1Cl)N/N=C/c1ccc[nH]1 | 110 |
| Cc1cc(Cl)ccc1OCC(=O)N/N=C/c1ccc[nH]1 | 1600 |
| CC(C)(C)c1ccc2c(c1)OC(C(=O)N/N=C/c1ccc[nH]1)CO2 (configuration not stated) | 2890 |

Test system: not listed separately
Experiment: as above
Conditions: HMLE_shTWIST viability, CellTiter-Glo luminescence, 72 h
Outline: as §1

| SMILES | outcome |
| --- | --- |
| O=C(COc1ccc(Cl)cc1Cl)N/N=C/c1cnc[nH]1 | inactive |

From PubChem BioAssay AID588703 (Broad Institute, 2011)
